ChEMBL document CHEMBL1828589, “Isoeugenol-based novel potent antioxidants: synthesis and reactivity” (Eur J Med Chem, 2011)

Tests used:
Assay type in all cases: functional
[1] = Antioxidant activity assessed as inhibition of linoleic acid lipid peroxidation at 100 ug/ml measured after 6 hrs by ferric thiocynate method
In short: (§1)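 Mitsuda ferric thiocyanate method. Linoleic acid/Tween 20 emulsion in 0.2 M phosphate pH 7.0, mixed with ethanolic compound and buffer. Incubated at 37 °C in the dark and sampled every 6 h. Aliquot taken into 75% ethanol, 30% ammonium thiocyanate and 0.02 M FeCl2 in 3.5% HCl; A500 read after 3 min. Inhibition % = (Ac−As)/Ac×100 against a no-compound control. Triplicates.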

[2] = Antioxidant activity assessed as inhibition of linoleic acid lipid peroxidation at 100 ug/ml measured after 12 hrs by ferric thiocynate method; in short: as §1
[3] = Antioxidant activity assessed as inhibition of linoleic acid lipid peroxidation at 100 ug/ml measured after 18 hrs by ferric thiocynate method; in short: as §1
[4] = Antioxidant activity assessed as inhibition of linoleic acid lipid peroxidation at 100 ug/ml measured after 24 hrs by ferric thiocynate method; in short: as §1
[5] = Antioxidant activity assessed as inhibition of linoleic acid lipid peroxidation at 100 ug/ml measured after 30 hrs by ferric thiocynate method; in short: as §1
[6] = Antioxidant activity assessed as inhibition of linoleic acid lipid peroxidation at 100 ug/ml measured after 36 hrs by ferric thiocynate method; in short: as §1
[7] = test system: Radical scavenging activity; assay: Antioxidant activity assessed as residual DPPH radical scavenging activity after 30 mins by spectrophotometric analysis
In short: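 Compound in ethanol at 10–40 µg/mL (3 mL) mixed with 1 mL of 0.1 mM ethanolic DPPH. Shaken, then left 30 min at room temperature, read at 517 nm. IC50 (µM) is the concentration giving a 50% fall in absorbance, from regression; three repeats.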

[8] = Antioxidant activity assessed as residual ABTS+ radical scavenging activity after 30 mins by spectrophotometric analysis
In short: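 ABTS radical cation formed from 2 mM ABTS and 2.45 mM potassium persulfate in water, kept dark at room temperature for 12 h. Ethanolic compound at 10–30 µg/mL added to the radical solution. Remaining radical read at 734 nm and converted to concentration by a calibration curve (0.033–0.33 mM). IC50 (µM) by regression; three repeats.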

[9] = Antioxidant activity assessed as superoxide radical scavenging activity after 40 mins by Zhishen's method
In short: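 Riboflavin (3×10⁻⁵ M), methionine (1×10⁻² M) and NBT (1×10⁻⁴ M) in 0.05 M phosphate pH 7.8. Illuminated 25 °C for 40 min to form formazan; absorbance at 560 nm, with an unilluminated mixture as control. Compounds tested at 10–40 µg/mL. IC50 (µM) by regression; three repeats.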

[10] = Antioxidant activity assessed as ferric to ferrous reduction at 10 ug/ml by FRAP assay
In short: (§2)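 Oyaizu method, adjusted. Diluted compound in ethanol mixed with 0.2 mol/L phosphate buffer pH 6.6 and 1% K3Fe(CN)6, held 50 °C for 20 min. Then 10% trichloroacetic acid added and spun at 10,000g for 10 min. Upper layer mixed with water and 0.1% FeCl3, absorbance read at 700 nm. Mean ± SD of three replicate assays.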

[11] = Antioxidant activity assessed as ferric to ferrous reduction at 20 ug/ml by FRAP assay; in short: as §2
[12] = Antioxidant activity assessed as ferric to ferrous reduction at 30 ug/ml by FRAP assay; in short: as §2
[13] = Antioxidant activity assessed as ferric to ferrous reduction activity at 40 ug/ml by FRAP assay; in short: as §2

Row | Structure (SMILES) | inhibition [1] | inhibition [2] | inhibition [3] | inhibition [4] | inhibition [5] | inhibition [6] | IC50 [7] | IC50 [8] | IC50 [9] | Activity [10] | Activity [11] | Activity [12] | Activity [13]
1 | CCC(c1ccc(O)c(OC)c1)c1cccc(O)c1O (configuration not stated) | 34% | 74% | 90% | 94% | 97% | 96% | 5.8 µM | 8.43 µM | 6.17 µM | 0.49 | 0.54 | 0.58 | 0.73
2 | C/C=C\c1ccc(O)c(OC)c1 [ISOEUGENOL] | 28% | 42% | 90% | 96% | 91% | 82% | 40.7 µM | 8.84 µM | 42.3 µM | 0.32 | 0.37 | 0.41 | 0.43
3 | Cc1c(C)c2c(c(C)c1O)CCC(C)(C(=O)O)O2 (configuration not stated) [TROLOX] | 35% | 70% | 87% | 89% | 92% | 86% | 5.84 µM | 8 µM | 61.3 µM | 0.23 | 0.38 | 0.56 | 0.72
4 | CCOc1cccc(C(CC)c2ccc(O)c(OC)c2)c1O (configuration not stated) | 37% | 77% | 89% | 96% | 97% | 96% | 6.19 µM | 7.19 µM | 13.7 µM | 0.21 | 0.22 | 0.25 | 0.28
5 | Cc1cc(C(C)(C)C)c(O)c(C(C)(C)C)c1 [BUTYLATED HYDROXYTOLUENE] | 47% | 81% | 92% | 97% | 98% | 98% | 11.5 µM | 10.2 µM | 28.4 µM | 0.27 | 0.39 | 0.5 | 0.6
6 | CCC(c1ccc(O)c(OC)c1)c1cccc(C(C)C)c1O (configuration not stated) | 38% | 78% | 88% | 95% | 97% | 96% | 6.3 µM | 7 µM | 10.1 µM | 0.22 | 0.2 | 0.2 | 0.24
7 | CCC(c1ccc(O)c(OC)c1)c1ccccc1O (configuration not stated) | 32% | 75% | 90% | 94% | 97% | 96% | 7.83 µM | 8.53 µM | 10.5 µM | 0.26 | 0.27 | 0.3 | 0.34
8 | CCC(c1ccc(O)c(O)c1)c1ccc(O)c(OC)c1 (configuration not stated) | 37% | 78% | 90% | 96% | 98% | 97% | 5.8 µM | 8.28 µM | 6.61 µM | 0.43 | 0.55 | 0.58 | 0.64
9 | CCC(c1ccc(O)c(OC)c1)c1ccc(O)cc1O (configuration not stated) | 36% | 75% | 85% | 94% | 97% | 94% | 6.71 µM | 10.1 µM | 15.3 µM | 0.27 | 0.32 | 0.36 | 0.47
